Cytotoxicity data for 39 molecules are collected here from ChEMBL document CHEMBL4513216, “Probing the Open Global Health Chemical Diversity Library for Multistage-Active Starting Points for Next-Generation Antimalarials” (ACS Infect Dis, 2020).

Structures are written as SMILES.

The data set can be described thus: Toxicity liver stage against HepG2, at 10uM. The class given is cell-based. Also on record: test concentration 10 uM, cell line HepG2-A16-CD81EGFP. The conditions noted are these: human, HepG2-A16-CD81EGFP cells; read-out: INHIBITION
The essentials: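 Uninfected HepG2-A16-CD81EGFP cells, 3 × 10^3 per well, 1536-well, plated on prespotted compound at 10 μM final, parasite-free screening media added to match infected plates; puromycin 10 μM positive, DMSO 0.5% negative; run in parallel with 48 h PbLuc assay at 37 °C, 5% CO2; viability by CellTiter-Glo luminescence, normalized to controls.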
As for `NC(=O)CN1CCc2c(Br)ccc(F)c2C1`, the cytotoxicity at 10 µM was 0.892%.
As for `COC(=O)c1ccc(N2CCN(C(=O)c3cc(C)no3)C(C)C2)cc1` (centres undefined), the cytotoxicity at 10 µM was -0.192%.
Turning to `N#CC1(C(=O)NCCCNc2ccc(C(F)(F)F)cn2)CCCC1`, the cytotoxicity at 10 µM is -6.36%.
In the case of `COC(=O)C1CCCCN1Cc1cccc(C(=O)NCc2ccco2)c1` (centres undefined) it was -12.5%; in that of `Cn1cc(CN(Cc2ccccc2)Cc2ccccn2)cn1`, 19.1%; in that of `CCOc1ccc(Cl)cc1CCNC(=O)Cn1ccccc1=O`, 8%.
In the case of `CO[C@@H]1CCN(S(=O)(=O)c2cn(C)cn2)[C@H]1Cc1cnn(C)c1` it was 4.56%.
Take `COCC1CN(C(=O)Cc2ccccn2)Cc2c1cnn2CC1CC1` (centres undefined): the cytotoxicity at 10 µM was -69.1%.
`COc1ccc(-c2cccc(-c3ccn(CC4COCCO4)n3)c2)nn1` (centres undefined): the cytotoxicity at 10 µM is -7.78%.
For the molecule `O=C(O)COCC(=O)NC1CC2(CCCCC2)Oc2ccccc21` (centres undefined), the cytotoxicity at 10 µM was -28.5%.
As for `CCc1ccccc1-c1cc(C)nc(N)n1`, the cytotoxicity at 10 µM came to 1.12%.
Turning to `Cn1cccc1C(=O)N1CCO[C@H]2[C@H](OCc3cccnc3)CC[C@@H]21`, the cytotoxicity at 10 µM stood at 7.2%.
For the molecule `CN(C)C(=O)c1cn[nH]c1C1(C)CCCN(Cc2ccccn2)C1` (centres undefined), the cytotoxicity at 10 µM worked out at 4.68%.
For the molecule `c1c(CN2CCCCC2)nc2n1CCNC2`, the cytotoxicity at 10 µM was determined as 3.91%.
On to `CS(=O)(=O)N1CCCC12CCCN(S(=O)(=O)c1cccc(F)c1)C2` (centres undefined), for which the cytotoxicity at 10 µM is 0.88%.
`O=C(Nc1cnc(Oc2ccccc2F)nc1)C1CC1`: the cytotoxicity at 10 µM is 0.0701%.
As for `CCc1cc2c(N3CCCC(c4ccn[nH]4)C3)ncnc2s1` (centres undefined), the cytotoxicity at 10 µM is 15.7%.
As for `CC(C)(C)OC(=O)NC(C)(C)c1noc(CSc2ccccn2)n1`, the cytotoxicity at 10 µM is 9.18%.
In the case of `CCc1nc2c(NCC3COc4ccccc4C3)ncnc2o1` (centres undefined), the cytotoxicity at 10 µM was determined as 10.5%.
Consider `CC(C)c1csc(C(=O)N(C)c2ccc(Br)cn2)n1`, for which the cytotoxicity at 10 µM amounted to 3.33%.
Consider `Cc1nc(N2CCN(C)CC2)ncc1C(=O)N1CCC(O)(CO)CC1`, for which the cytotoxicity at 10 µM was -0.395%.
On to `CC(=O)N1CCN(c2ccc(Cl)nn2)C(=O)C1`, for which the cytotoxicity at 10 µM worked out at 6.69%.
As for `Cc1cccc(CN2CC3C[C@]3(NC(=O)c3ccco3)C2)n1` (some centres undefined), the cytotoxicity at 10 µM was -142%.
In the case of `Cn1cc(C(O)CNC(=O)c2sccc2OC(F)F)cn1` (centres undefined) it was 0.606%; in that of `OCCC1CN(c2nc(-c3ccncc3)nc3c2CCNCC3)CCO1` (centres undefined), 5.05%; in that of `CC(NC(=O)c1ccc(C#N)cn1)C1(N2CCOCC2)CCCC1` (centres undefined), 2.54%.
For the molecule `O=C(c1ncoc1-c1ccco1)N1CCCN(c2nccs2)CC1`, the cytotoxicity at 10 µM worked out at 2.99%.
In the case of `CSc1ncccc1C(=O)Nc1ccc(Cn2ccccc2=O)cc1`, the cytotoxicity at 10 µM turned out to be 2.77%.
In the case of `Cc1nn(C)c2c(N3CCN(C(=O)C4CCCO4)CC3)ncnc12` (centres undefined), the cytotoxicity at 10 µM was found to be 6.42%.
The value for `Cc1ccc(CN2CCC3(CC2)CN(c2cnn(C)c2)C(=O)CO3)o1` was 2.96%; that for `Cc1ncc(CNC(=O)CCc2c(C)noc2C)c(C2CCCN2C)n1` (centres undefined) was -8.86%.
The value for `Fc1ccc2c(c1)CCC2NCc1ccc(N2CCOCC2)cc1` (centres undefined) was -1.54%; that for `N#Cc1ccnc(SCC2CN=C(N3CCOCC3)S2)c1` (centres undefined) was -22.9%.
On to `COc1cccc(-c2noc(C3CCN(Cc4ccc(C)cc4)C3)n2)c1` (centres undefined), for which the cytotoxicity at 10 µM is -5.89%.
For the molecule `O=C(NCC1CCN(CCc2ccccc2)C1)c1c(F)cccc1F` (centres undefined), the cytotoxicity at 10 µM was 16.6%.
On to `COCCCC1(CO)CCCN(C(=O)c2cnc3c(c2)CCCC3)C1` (centres undefined), for which the cytotoxicity at 10 µM is -50.2%.
The value for `Cc1cc(N2CCc3c(ncn3C)C2)nc(N)n1` was -7.93%; that for `O=C1N(CC2CCCC2)CCC12CCN(c1ncc(F)cn1)CC2` was 11.2%.
In the case of `CC(C)(C)C(=O)N1CCC2(COCc3cnc(N4CCOCC4)nc32)C1` (centres undefined) it was -14.2%.
